From PubChem BioAssay
Most compounds without a hit are left out; they make up all but 0.79% or so of the library.
mIAP activ: activators of mouse IAP, primary screen, biochemical, luminescence, uHTS. 0.24% of 330,000 active. muIAP, CDP-Star luminescence, 30 min; active compounds read high; 1 = vehicle-only enzyme signal, 0 = enzyme-free wells. intestinal alkaline phosphatase [Mus musculus]. activation factor at 10 µM;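 active means activation factor of at least 2 at 20 µM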
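System: Mouse IAP enzyme | Also added: CDP-Star substrate | Dosing: Compounds dispensed in DMSO | Schedule: 30 min enzyme-substrate-compound incubation at room temperature | Technique: Chemiluminescence readout | Control set: DMSO-only wells and no-enzyme negative control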
hIAP inh: human IAP inhibitors, primary screen, biochemical, luminescence, uHTS; Intestinal-type alkaline phosphatase (Homo sapiens), P09923; purified IAP, CDP-Star luminescence, 30 min; inhibition, % at 10 µM; 0.12% of 330,000 active; AID 2544, 2010;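 active means inhibition reaching a set limit with compound at 10 µM in the primary screen, cut at about 35% in these data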;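 further: plate controls were DMSO wells with enzyme for no effect and no-enzyme buffer wells for full effect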
Target sequence (P09923 whole entry, looked up): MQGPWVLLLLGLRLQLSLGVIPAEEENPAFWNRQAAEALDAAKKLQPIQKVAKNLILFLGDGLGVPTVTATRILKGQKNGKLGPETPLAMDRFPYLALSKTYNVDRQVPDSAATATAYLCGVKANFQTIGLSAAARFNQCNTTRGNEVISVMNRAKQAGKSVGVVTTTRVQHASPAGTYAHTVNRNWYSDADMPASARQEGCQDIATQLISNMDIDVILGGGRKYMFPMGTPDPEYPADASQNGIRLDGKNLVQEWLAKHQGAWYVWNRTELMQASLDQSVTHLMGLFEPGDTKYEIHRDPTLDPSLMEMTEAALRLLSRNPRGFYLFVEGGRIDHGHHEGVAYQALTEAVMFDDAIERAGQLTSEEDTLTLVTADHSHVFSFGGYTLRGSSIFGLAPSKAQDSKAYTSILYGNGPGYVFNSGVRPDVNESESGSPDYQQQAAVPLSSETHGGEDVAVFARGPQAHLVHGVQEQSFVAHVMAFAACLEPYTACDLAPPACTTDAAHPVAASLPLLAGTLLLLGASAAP
bIAP activator: bovine intestinal alkaline phosphatase activators, primary screen, biochemical, bovine IAP, CDP-star luminescence; alkaline phosphatase, intestinal [Bos taurus]; purified bovine IAP, 30 min; active compounds read high; fold of DMSO-control signal, blank-subtracted; activation factor at 20 µM; 0.17% of 200,000 active; AID 1016, 2008;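 active means activation factor of 2 or more at 20 µM, a signal rise over negative controls twice the positive control's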
bIAP inhibitor: bovine intestinal alkaline phosphatase inhibitors, primary screen, selectivity assay for TNAP inhibitor project, biochemical, bovine IAP, CDP-star luminescence; alkaline phosphatase, intestinal [Bos taurus]; purified bovine IAP, 30 min; inhibition, % at 20 µM; 190,000 tested, under 10 active;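 active means over 50% inhibition of intestinal alkaline phosphatase at 20 µM in the single-dose screen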
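System: purified bovine intestinal alkaline phosphatase (IAP) enzyme; Input: IAP diluted 1/65,000,000 in the well; Measured by: CDP-star luminescence signal; Compound dosing: 20 µM single dose; Incubation: 30 min reaction at room temperature.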
hIAP act: human IAP activators, primary screen, biochemical, luminescence, uHTS; Intestinal-type alkaline phosphatase (Homo sapiens), P09923; purified human IAP, CDP-Star luminescence, 30 min; active compounds read high; 1 = vehicle-only enzyme, 0 = enzyme-free background; activation factor at 10 µM; 0.16% of 330,000 active;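 active means activation factor of the enzyme at least 2-fold when tested at 20 µM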
mIAP block: inhibitors of mouse IAP, primary screen, biochemical, luminescence, uHTS; intestinal alkaline phosphatase [Mus musculus]; 0.2% of 330,000 active; AID 2806, 2010; purified mouse IAP, CDP-Star luminescence, 30 min; inhibition, % at 10 µM;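 active means inhibition of at least 40% at 10 µM in the primary screen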;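 further: plate controls were DMSO with enzyme for no effect and no enzyme wells for full effect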
mIAP inh confirm: inhibitors of mouse IAP, confirmation, biochemical, luminescence, single concentration; shares compounds with mIAP block; purified mouse IAP, CDP-Star luminescence, 30 min; inhibition, % at 10 µM; 4.7% of 11,000 active; AID 434971, 2010;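 active means inhibition of at least 40% at 10 µM in either of the two replicates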;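 further: plate controls were DMSO wells with enzyme for no effect and buffer wells lacking enzyme for full effect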
An asterisk follows results filed as active; i = inactive; · = no result shown.

SMILES	mIAP activ	hIAP inh	bIAP activator	bIAP inhibitor	hIAP act	mIAP block	mIAP inh confirm
O=C(CCN1C(=O)/C(=C/c2ccco2)SC1=S)Nc1ccc(C(=O)O)c(O)c1	0.39	-4	·	·	1	62*	78*
Oc1ccc(/C=N/Nc2cc(N3CCCC3)nc(N3CCCC3)n2)cc1O	0.32	0	1	-3	1	68*	76*
COc1ccc(S(=O)(=O)N(C)C[C@H]2Oc3ccc(NC(=O)Nc4ccccc4)cc3C(=O)N([C@H](C)CO)C[C@@H]2C)cc1	3.1*	2	·	·	0.98	-208	-115
O=c1oc2cc([N+](=O)[O-])ccc2nc1/C=C(O)/C=C/c1ccccc1	0.31	0	·	·	1	69*	76*
Cn1nc([N+](=O)[O-])nc1S(C)(=O)=O	0.56	-13	1	-4	1.1	44*	59*
CCOc1ccccc1/C=C(\C#N)C(=O)NC1CC1	1.1	-11	·	·	1.1	-8	·
CCOc1ccc(-n2c(=O)c3sccc3n(CC(=O)NCC3CCCO3)c2=O)cc1 (configuration not stated)	0.94	-7	·	·	1.1	6	·
C#CCOCCOCCOCCNc1nc(N2CCN(C(=O)CCCCCCCCCCNC(=O)Cn3cc(C[C@@H](C)O)nn3)CC2)nc(N2CCN(C(=O)CCCCCCCCCCNC(=O)[C@@H](CCSC)n3cc(CCO)nn3)CC2)n1	2.8*	6	·	·	0.94	-184	-97
CCOP(=O)(OCC)C(NC(=O)Nc1ccc(Cl)c(Cl)c1)C(N)=O (configuration not stated)	1.1	7	0.4	·	0.93	-12	·
c1ccc(Cn2nnnc2CN2CCN(Cc3ccc4c(c3)OCO4)CC2)cc1	1	-2	1	2	1	-2	·
CC1=NN(c2ccccc2)C(=O)/C1=C\C=C1/N(C)c2ccccc2C1(C)C	0.64	33	1.1	-7	0.67	36	·
N=C1S/C(=C\c2ccco2)C(=O)N1c1ccc2c(c1)OCO2	0.48	5	1.1	-6	0.95	52*	78*
COc1ccc(-c2csc(Nc3ccc(S(N)(=O)=O)cc3)n2)cc1	1.1	-13	0.8	21	1.1	-15	·
O=C(O)C1Nc2c(O)cccc2C2C=CCC12 (configuration not stated)	0.26	-69	0.8	24	1.7	74*	86*
O=C(Nc1cccc(Cl)c1)NC1CC2CCC1C2 (configuration not stated)	3.2*	-11	·	·	1.1	-220	-164
COc1cccc(/C=N/n2c(-c3n[nH]c4c3CCC4)n[nH]c2=S)c1O	0.78	2	0.9	7	0.98	22	·
N#Cc1ccc(OCC(O)CN2CCC(C(O)(c3ccccc3)c3ccccc3)CC2)cc1 (configuration not stated)	1	-2	·	·	1	-2	·
O=C(Nc1cccc(Cl)c1)Nc1cccc(Cl)c1	2.6*	-9	1.2	-16	1.1	-163	-221
Cc1nc(N)sc1-c1csc(Nc2ccc(S(N)(=O)=O)cc2)n1	0.33	-10	·	·	1.1	67*	68*
N#Cc1c(N)sc2c1CCCCCC2	0.99	-6	0.6	35	1.1	0	·
O=C(CN1CCC(c2nc3ccccc3[nH]2)CC1)Nc1ccc2c(c1)OCO2	1.1	-4	1.1	-13	1	-14	·
C#CCOCCOCCOCCNc1nc(N2CCN(C(=O)CCCCCCCCCCNC(=O)[C@H]([C@@H](C)CC)n3cc(CCCCN=C(N)N)nn3)CC2)nc(N2CCN(C(=O)CCCCCCCCCCNC(=O)[C@@H]([C@H](C)O)n3cc(C)nn3)CC2)n1	4.7*	-8	·	·	1.1	-366	i
S=c1[nH]nc(-c2cccnc2)n1/N=C/C=C/c1ccco1	0.53	3	1	3	0.97	47*	60*
CN(C)S(=O)(=O)c1cccc(NC(=O)c2ccc3c(c2)OCCO3)c1	0.99	-19	·	·	1.2	0	·
CSc1cccc(N2CC(C(=O)Nc3ccccc3N3CCCC3)CC2=O)c1 (configuration not stated)	1.1	6	·	·	0.94	-12	·
SMILES	mIAP activ	hIAP inh	bIAP activator	bIAP inhibitor	hIAP act	mIAP block	mIAP inh confirm
COc1ccc([C@H]2CC(=O)c3c(O)cc(O)cc3O2)cc1O	0.92	-8	·	·	1.1	8	·
CCOC(=O)/C(C#N)=C1\CCCN1CC(N)=S	0.81	4	1	-4	0.96	19	·
C[C@H](CO)N1C[C@H](C)[C@@H](CN(C)C(=O)Nc2ccc3c(c2)OCO3)Oc2c(NC(=O)Nc3ccc4c(c3)OCO4)cccc2C1=O	1.1	24	·	·	0.77	-5	·
C#CCOCCOCCOCCNc1nc(N2CCN(C(=O)CCCCCCCCCCNC(=O)[C@H](CCCN=C(N)N)n3cc(C[C@@H](C)CC)nn3)CC2)nc(N2CCN(C(=O)CCCCCCCCCCNC(=O)[C@@H]([C@H](C)CC)n3cc(CCCCCN)nn3)CC2)n1	5.6*	-50	·	·	1.5	-463	i
Cc1ccc(C)c(OCCC(=O)Nc2cc(S(=O)(=O)N3CCCCC3)ccc2C)c1	1.5	1	·	·	0.99	-48	·
O=C(Nc1cccc(C(=O)Nc2cccc(Br)c2)c1)c1ccccc1	1	-4	·	·	1	-3	·
COc1ccc(CN2C3CCCC2CC(NC(=O)Nc2cccc(C)c2)C3)cc1 (configuration not stated)	12*	5	0.9	7	0.95	i	i
CCCCOc1ccc(NC2=NC3(CCCCC3)N=C(N)N2)cc1	4.8*	2	4.6*	-365	0.98	-376	-453
Oc1cc(O)c2c(c1)O[C@H](c1ccc(O)c(O)c1)[C@@H](O)C2	0.23	28	·	·	0.72	78*	78*
CCOC(=O)Cc1csc(NC(=O)CN2C(=O)c3ccccc3C2=O)n1	1	-2	·	·	1	0	·
CC1=C(C(=O)OCC(Br)(Br)Br)C(c2cccc([N+](=O)[O-])c2)NC(=O)N1CCCC(=O)O (configuration not stated)	1	-1	·	·	1	0	·
O=C(COc1ccc(Cl)cc1)Nc1ncc([N+](=O)[O-])s1	·	·	1.1	-11	·	·	·
COc1ccc(NC(=O)NN2CCN(C)CC2)cc1OC	1	-14	·	·	1.1	-4	·
Cc1nn(C)cc1/C=N/NC(=O)Cn1nccc1C	1.1	13	1	1	0.87	-6	·
Cc1cc(=O)n2[nH]c(-c3ccsc3-n3c(C)ccc3C)cc2n1	0.5	13	·	·	0.87	50*	59*
O=C(NCCCCc1ccccc1)NC[C@@H]1CC[C@@H](Cc2ccc(-c3ccccc3)cc2)O1	4.8*	·	·	·	·	-371	-344
O=C(CNc1cccc2ccccc12)N/N=C/C=C/c1ccco1	0.39	10	0.9	14	0.9	61*	59*
CCc1nnc(NC(=O)CSc2sc3c(O)cc(=O)[nH]c3c2C#N)s1	0.56	1	·	·	0.99	44*	65*
COc1cc(C2c3c(-c4ccccc4O)n[nH]c3C(=O)N2Cc2ccco2)cc(OC)c1OC (configuration not stated)	0.94	-92	·	·	1.9	6	·
